Measurements from different studies.
Compare with care: the assays were run in different laboratories.
Target: Mitogen-activated protein kinase kinase kinase 9 (MAP3K9, Homo sapiens, UniProt P80192)
Read-out: enzyme activity
Mode: inhibitor

`O=C(NCCCNc1ccnc(Nc2cccc(NC(=O)N3CCCC3)c2)n1)C1CCC1` gave a remaining activity of 79% (radiometric; 1 µM).
The remaining activity of `Cc1cnc(NC2CCOCC2)nc1-n1cnc(C(=O)NC(CN)c2cc(F)cc(Cl)c2)c1` (stereo not shown) is reported as 94% (radiometric; 1 µM).
For `CCN(CC)c1ccc(C2=NNC(=O)CC2C)cc1[N+](=O)[O-]` (stereo not shown), the remaining activity was 100% (10 µM).
`Oc1cccc(-c2nc(N3CCOCC3)c3oc4ncccc4c3n2)c1` gave a remaining activity of 65% (10 µM).
For `NS(=O)(=O)c1ccc(CNc2ccnc(Nc3cccc(CN4CCOCC4)c3)n2)cc1`, the remaining activity was 81% (radiometric; 1 µM).
With `CCCOc1ccc(OC)c(F)c1C(=O)c1ccc(C(=O)N[C@@H]2CNC[C@H]2NC(=O)c2ccc3[nH]ncc3c2)cc1` the remaining activity was 32% (10 µM).
The remaining activity of `CN1CCc2cc(Nc3ncc(C4CC4)c(NCCCNC(=O)C4CCC4)n3)ccc2C1` is reported as 14% (radiometric; 1 µM).
`O=C(Nc1cnn(-c2csc(C(=O)NC3COC3)c2)c1)Nc1c(F)cccc1Cl` gave a remaining activity of 88.5% (5 µM).
The remaining activity of `Cc1ccc(C(=O)Nc2ccc(CN3CCN(C)CC3)c(C(F)(F)F)c2)cc1C#Cc1cnc2cccnn12` is reported as 96% (23.5 nM).
The remaining activity of `COc1cc(Nc2cnc(C#N)c(O[C@H](C)CN(C)C)n2)ncc1-c1cnn(C)c1` is reported as 48% (radiometric; 10 µM).
The remaining activity of `Cc1nn(CC(F)(F)F)cc1Nc1ncc(C2CC2)c(NCc2ccc(S(N)(=O)=O)cc2)n1` is reported as 90% (radiometric; 1 µM).
With `Cc1sc(C(=O)NC2COC2)cc1-n1cc(NC(=O)Nc2c(F)cccc2Cl)cn1` the remaining activity was 87.5% (10 µM).
`CC(C)(O)[C@H]1CC[C@H](Nc2ccc3ncc(-c4cccc(C(F)(F)F)c4)n3n2)CC1` has a remaining activity of 77% (1 µM).
With `Cc1nn(CC(F)(F)F)cc1Nc1nccc(NCc2ccc(S(N)(=O)=O)cc2)n1` the remaining activity was 97% (radiometric; 1 µM).
The remaining activity of `CC(C)(C)c1nc(-c2cccc(NS(=O)(=O)c3c(F)cccc3F)c2F)c(-c2ccnc(N)n2)s1` is reported as 70% (radiometric; 1 µM).
With `FC(F)c1nc2ccccc2n1-c1nc(N2CCOCC2)nc(N2CCOCC2)n1` the remaining activity was 86% (10 µM).
With `CC(C)(C)c1nc2c(s1)c1nc(N)ncc1c1ccc(NS(=O)(=O)c3c(F)cccc3F)c(F)c12` the remaining activity was 66% (radiometric; 1 µM).
With `COc1cc(Cl)c(C(=O)N[C@@H](CN[C@H]2CC[C@@H](N)CC2)Cc2ccc(C#N)cc2)cc1-c1ccc(CN[C@H](C)c2ccc(C)cc2)o1` the remaining activity was 97% (1 µM).
With `Cc1nn(CC(F)(F)F)cc1Nc1ncc(Br)c(NCCc2cnc[nH]2)n1` the remaining activity was 30% (radiometric; 1 µM).
